A selection: hits, their analogues and other compounds. The true share with any hit is near 1.9%.
TAG inh = triacylglycerol accumulation inhibition. AID 651582. H9c2 cells, Nile Red lipid (TAG) fluorescence; cells loaded with 200 µM oleic acid. 230,000 compounds, 0.66% hits. inhibition, % at 12.5 µM;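 active = pattern-corrected inhibition of lipid staining of at least 50% with the nuclear-stain viability signal not falling by more than 50%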
Lipid droplet = modulators of hepatic lipid droplet formation. AML12 mouse hepatocytes, oleate lipid droplets, BODIPY imaging. inhibition, % at 6.5 µM. 240,000 compounds, 0.4% hits. AID 1656;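 active = lipid droplet intensity inhibited by at least 50%, with more than 500 cells counted; inconclusive = wells with under 300 cells, treated as cytotoxic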
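Material – mouse AML12 hepatocyte cell line, fixed after treatment · Compound dosing – one dose, 6.5 µM compound · Times – compound with oleate, overnight · Measured by – Image-based BODIPY and DAPI two-channel analysis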
697 NFkB inh = lowers PMA/ionomycin-induced NF-kB signal in 697 B cells; 330,000 compounds, 0.33% hits; 697 B-cell NF-kB luciferase reporter, 16 h; AID 435022; inhibition, % at 4 µM; in the data active = inhibition above about 35%
APP 5UTR inh = APP translation inhibition; 190,000 compounds, 0.82% hits; SH-SY5Y APP 5'UTR-luciferase reporter, luminescence; inhibition, % at 2 µM; AID 1285;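 active = inhibition above a set limit, derived from the sample mean plus 3 SD, cut at about 45% in these data; inconclusive = one replicate passes the limit while the other fails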
Jurkat NFkB inh = lowers PMA/ionomycin-induced NF-kB signal in Jurkat cells; inhibition, % at 4 µM; AID 435003; 330,000 compounds, 0.53% hits; PMA/ionomycin-induced NF-kB luciferase reporter, luminescence; in the data active = inhibition above about 50%
aSyn UTR inh = 5' untranslated region of α-synuclein, MLPCN primary screen; alpha-synuclein 5'UTR reporter, inhibitor activity; inhibition, % (tested at 7.5 µM); 300,000 compounds, 0.82% hits; AID 1813; in the data active = inhibition above about 60%; inconclusive = no clear call, values can overlap the other calls;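 also: H4 neuroglioblastoma cells stably carrying SNCA 5'UTR luciferase fusion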
Hits are given with their value.

Results for COCCN(Cc1nc2ccccc2c(=O)[nH]1)C(=O)COc1ccccc1-c1ccccc1 ?
TAG inh: inactive; 697 NFkB inh: inactive; Jurkat NFkB inh: inactive

Results for CCOC(=O)C(NC(=O)c1ccc(OC)cc1)(N1CCCC1=O)C(F)(F)F (stereo unspecified) ?
TAG inh: inactive; Lipid droplet: inactive; 697 NFkB inh: inactive; APP 5UTR inh: inactive; Jurkat NFkB inh: inactive; aSyn UTR inh: inactive

What do the screens show for `CC1=C(C#N)C(c2ccccc2)C2=C(N1)c1ccccc1C2=O` (stereo unspecified)?
Lipid droplet: inactive; 697 NFkB inh: inactive; APP 5UTR inh: 78; Jurkat NFkB inh: inactive; aSyn UTR inh: inactive

Results for Cc1csc(N=Nc2ccc(N(C)C)cc2)[n+]1[O-] ?
TAG inh: inactive

Results for O=C(Nc1ncc(Cc2ccc(SC(F)F)cc2)s1)c1ccccc1 ?
697 NFkB inh: inactive; APP 5UTR inh: 86; Jurkat NFkB inh: inactive; aSyn UTR inh: 68

How did CC(=O)Nc1ccc(Nc2nc(C)c([N+](=O)[O-])c(Nc3ccccc3)n2)cc1 do in these assays?
Lipid droplet: inactive; 697 NFkB inh: inactive; APP 5UTR inh: inactive; Jurkat NFkB inh: inactive; aSyn UTR inh: inconclusive

What do the screens show for `CCCNC(=O)c1cc(C2CCCCN2C(=O)c2ccc(OC)cc2)on1` (stereo unspecified)?
TAG inh: inactive

Results for O=C(Nc1ccc(N2CCOCC2)cc1)c1cn2ccccc2n1 ?
697 NFkB inh: inactive; APP 5UTR inh: inactive; Jurkat NFkB inh: inactive; aSyn UTR inh: 65

How did O=C(CCCNC(=O)c1ccc(Cl)cc1)Nc1ccc(F)c(S(=O)(=O)N2CCOCC2)c1 do in these assays?
TAG inh: inactive; 697 NFkB inh: inactive; Jurkat NFkB inh: inactive

What do the screens show for `COc1ccc2cc(C(=O)C3CCCN(C(=O)C4=NN(C)C(=O)CC4)C3)ccc2c1` (stereo unspecified)?
Lipid droplet: inactive; 697 NFkB inh: inactive; Jurkat NFkB inh: inactive; aSyn UTR inh: inactive

Results for COc1ccc(-c2ccc(SC)nn2)cc1 ?
TAG inh: inactive; Lipid droplet: inactive; 697 NFkB inh: inactive; APP 5UTR inh: inactive; Jurkat NFkB inh: inactive; aSyn UTR inh: 75

How did CCOC(=O)c1c2c(n(C)c1COC)C(=O)C(=O)c1ccc(Br)cc1-2 do in these assays?
697 NFkB inh: inactive; APP 5UTR inh: inactive; Jurkat NFkB inh: inactive; aSyn UTR inh: 92

Results for COc1ccc(NC(=O)C2CCCN(c3nn4c(=O)cc(C)nc4s3)C2)c(OC)c1 (stereo unspecified) ?
Lipid droplet: inactive; 697 NFkB inh: inactive; Jurkat NFkB inh: inactive; aSyn UTR inh: inactive

Results for COc1ccc(C2=CC(=O)C=CC2=O)cc1 ?
Lipid droplet: inactive; APP 5UTR inh: 48; aSyn UTR inh: inactive

What do the screens show for `O=c1cc2oc3cc(O)c(O)cc3c(-c3ccccc3[N+](=O)[O-])c-2cc1O`?
Lipid droplet: inactive; 697 NFkB inh: inactive; Jurkat NFkB inh: inactive; aSyn UTR inh: 71

Results for Cc1ccccc1NC(=S)NCc1ccc2[nH]c3c(c2c1)CCCC3 ?
TAG inh: inactive; Lipid droplet: inactive; 697 NFkB inh: inactive; APP 5UTR inh: inactive; Jurkat NFkB inh: inactive; aSyn UTR inh: inactive

What do the screens show for `CCc1ccc(NC(=O)c2sc3nc4n(c(=O)c3c2C)CCC4)cc1`?
Lipid droplet: inactive; 697 NFkB inh: inactive; Jurkat NFkB inh: inactive; aSyn UTR inh: inactive

How did Oc1ccc(/C=N/N=C(c2ccccc2)c2ccccc2)c(O)c1O do in these assays?
TAG inh: inactive; Lipid droplet: inactive; APP 5UTR inh: 49

What do the screens show for `COc1cc(/C=N/NS(=O)(=O)c2ccc3ccccc3c2)ccc1OCc1ccc(C(=O)O)cc1`?
TAG inh: inactive; Lipid droplet: inactive; 697 NFkB inh: inactive; Jurkat NFkB inh: inactive; aSyn UTR inh: 84

Results for COc1ccccc1-n1cnc2cc(NCc3ccco3)ccc21 ?
APP 5UTR inh: 94; aSyn UTR inh: inconclusive

How did CC(C)c1ccc(NC(=O)Cn2c(=O)oc3cccnc32)cc1 do in these assays?
TAG inh: inactive; Lipid droplet: inactive; 697 NFkB inh: inactive; Jurkat NFkB inh: inactive; aSyn UTR inh: inactive

What do the screens show for `COC(=O)c1sc2cc([N+](=O)[O-])cc(SCC(C)C)c2c1N`?
Lipid droplet: 56; 697 NFkB inh: inactive; APP 5UTR inh: inactive; Jurkat NFkB inh: inactive; aSyn UTR inh: inactive

Screening data from PubChem.
